This is a sample that favours compounds with a hit; in the whole collection about 2.6% have one here.
CHT inh – human CHT choline transport inhibition; CHT-expressing cells, membrane potential dye, choline response; stronger effect = lower value; 310,000 compounds, 0.86% hits; B-score at 10 µM; Q9GZV3; AID 488975;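 active = B-score over 3 SD under the library average, and starting fluorescence ratio not unusually high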;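 note: choline stimulus applied at its EC90 after an EC20 pre-addition; B-score computed on integrated fluorescence ratio after choline addition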
KCC2 mod – modulates chloride dependent transport by human KCC2. AID 1456. Q9H2X9. 190,000 compounds, 2.2% hits. B-score of Tl+ flux slope (higher = more flux/activation; lower = inhibition) at 10 µM. KCC2 cells, thallium flux FluoZin-2 fluorescence;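 active = thallium flux slope and its plate-corrected score both differing from the plate sample mean at a set confidence after two filtering rounds, in either direction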;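 note: slope of fluorescence scaled to starting intensity during 10 to 20 s after thallium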
Target sequence (Q9H2X9 whole entry, looked up): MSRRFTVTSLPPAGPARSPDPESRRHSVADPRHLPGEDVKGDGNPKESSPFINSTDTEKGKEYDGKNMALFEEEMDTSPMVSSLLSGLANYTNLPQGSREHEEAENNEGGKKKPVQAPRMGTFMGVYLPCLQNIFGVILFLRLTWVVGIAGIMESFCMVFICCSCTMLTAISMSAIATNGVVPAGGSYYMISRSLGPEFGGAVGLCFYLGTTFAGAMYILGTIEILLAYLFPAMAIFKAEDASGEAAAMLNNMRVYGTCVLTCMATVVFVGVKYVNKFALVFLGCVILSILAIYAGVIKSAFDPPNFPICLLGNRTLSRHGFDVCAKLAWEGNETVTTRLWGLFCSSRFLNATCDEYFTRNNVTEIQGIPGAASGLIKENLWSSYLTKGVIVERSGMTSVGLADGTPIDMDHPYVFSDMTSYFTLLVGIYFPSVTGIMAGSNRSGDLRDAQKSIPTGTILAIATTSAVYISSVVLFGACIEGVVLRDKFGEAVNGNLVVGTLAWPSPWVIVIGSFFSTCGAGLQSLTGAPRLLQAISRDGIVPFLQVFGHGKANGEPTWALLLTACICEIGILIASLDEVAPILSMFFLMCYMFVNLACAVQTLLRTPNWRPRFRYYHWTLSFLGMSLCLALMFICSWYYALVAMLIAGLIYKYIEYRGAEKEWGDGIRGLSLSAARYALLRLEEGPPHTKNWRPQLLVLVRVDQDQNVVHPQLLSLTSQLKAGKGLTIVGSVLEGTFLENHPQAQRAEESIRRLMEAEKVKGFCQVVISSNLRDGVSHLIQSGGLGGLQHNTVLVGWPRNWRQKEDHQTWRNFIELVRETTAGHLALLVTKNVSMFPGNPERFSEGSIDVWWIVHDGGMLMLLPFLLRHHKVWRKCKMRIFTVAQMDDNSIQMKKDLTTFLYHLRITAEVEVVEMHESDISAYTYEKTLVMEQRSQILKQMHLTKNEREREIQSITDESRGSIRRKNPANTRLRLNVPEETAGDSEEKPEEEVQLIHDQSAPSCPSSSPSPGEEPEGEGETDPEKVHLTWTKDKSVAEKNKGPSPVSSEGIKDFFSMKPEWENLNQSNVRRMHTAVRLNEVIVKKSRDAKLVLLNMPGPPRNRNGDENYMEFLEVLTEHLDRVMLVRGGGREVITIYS
Rad51 HR inh – Rad51 (human) homologous recombination inhibition. hRad51 DNA strand exchange, fluorescence dequenching. AID 1385. inhibition, % at 10 µM. 200,000 compounds, 0.085% hits. Q06609;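 active = inhibition above 40% at the single screening dose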;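 note: 0% = DMSO control wells and 100% = blanks with heterologous ssDNA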
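Test system – preformed human Rad51 ssDNA filaments · Reagent – Donor/quencher-labelled 47-bp dsDNA substrate · Incubation – 37 °C 15-min filament assembly, 30-min compound preincubation, 15-min exchange · Signal – FRET fluorescence dequenching, excitation 485 nm, emission 520 nm · Read-out – percent inhibition from fluorescence, normalised to plate control and blank means · Benchmarks – plate control and blank wells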
CHT PAM – allosterically activates the human high affinity choline transporter; CHT-expressing cells, membrane potential dye, choline EC20; stronger effect = higher value; LV-AA mutant CHT in HEK293 cells; AID 488977; 310,000 compounds, 0.49% hits; B-score at 10 µM;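 active = initial fluorescence not abnormally high and integrated response B-score, plate-corrected, over 3 SD above library mean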
KCC2 secondary – confirmation of human KCC2 transport modulators. shares compounds with KCC2 mod. HEK293-KCC2, thallium flux, FluoZin2 fluorescence; stronger effect = higher value. normalised thallium flux (F/F0 slope) at 10 µM. 3,700 compounds, 15% hits. AID 1713;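 active = thallium flux slope above the same plate's solvent-only control mean plus 3 SD; inconclusive = the two replicate wells disagree; inactive = no significant difference from solvent-only control wells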
KCC2 bumet counter – thallium flux despite bumetanide block in KCC2 cells, secondary assay 3; shares compounds with KCC2 mod; HEK293-KCC2 + bumetanide/ouabain, thallium flux FluoZin2; stronger effect = higher value; normalized thallium flux at 10 µM; 3,700 compounds, 49% hits; AID 1714;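 active = thallium entry rate above the same plate's blocked-transporter control wells by more than 3 SD; inconclusive = the two repeat wells disagree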;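 note: raw slope of fluorescence over initial fluorescence between 10 and 20 s after thallium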
KCC2 sec2 – KCC2 (human) modulation, second secondary assay. normalized thallium flux at 10 µM. AID 1715. HEK293-KCC2, thallium flux FluoZin2 fluorescence; actives lie on both sides; F/F0 rise rate, 10–20 s post-thallium. 3,700 compounds, 23% hits. shares compounds with KCC2 mod;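 active = thallium flux slope more than 3 SD above or below the plate's solvent-only control mean, mostly below; inconclusive = the two repeat wells disagreed; inactive = no significant shift from solvent-only controls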;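 note: raw slope with 0.1% DMSO as baseline and bumetanide as block control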
HEK293 Tl flux – counter-screen for KCC2 modulators: effect in parental HEK293 cells; shares compounds with KCC2 mod; thallium flux FluoZin2, ouabain; baseline-ratio fluorescence slope, 10–20 s after thallium; thallium flux rate (normalised fluorescence) at 10 µM; 3,700 compounds, 46% hits; AID 1716;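 active = thallium flux rate significantly above the same plate's solvent-only control wells, beyond their mean plus 3 SD; inconclusive = the two replicate wells gave conflicting results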
KCC2 ouabain – KCC2 (human) modulation, ouabain retest; shares compounds with KCC2 mod; HEK293-KCC2, thallium flux FluoZin2 fluorescence; bidirectional: low = inhibitor, high = activator; raw Tl+ flux slope (below DMSO = inhibition, above = activation) at 10 µM; 3,700 compounds, 48% hits;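 active = thallium flux slope beyond 3 SD from same-plate DMSO control mean in most replicates, usually higher, sometimes lower; inconclusive = repeat tests gave conflicting results; inactive = no significant difference from controls in most replicates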;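 note: slope of initial-normalized fluorescence between seconds 10 and 20 after thallium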
HEK counter2 – acts in parental HEK cells, second KCC2 counter-screen; shares compounds with KCC2 mod; HEK293 parental, thallium flux FluoZin-2 fluorescence slope; thallium flux slope at 10 µM; 3,700 compounds, 33% hits;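 active = thallium flux slope above the same plate's solvent-control mean plus 3 SD in both duplicate wells; inconclusive = duplicate wells that disagreed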;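 note: run without ouabain in cells lacking the KCC2 cotransporter; slope of fluorescence scaled to its starting value between 10 and 20 s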
Starred values were filed as active, the others as inactive; i = inactive; ? = inconclusive; . = no result given.

SMILES | CHT inh | KCC2 mod | Rad51 HR inh | CHT PAM | KCC2 secondary | KCC2 bumet counter | KCC2 sec2 | HEK293 Tl flux | KCC2 ouabain | HEK counter2
Cn1nnc(NCc2cc(Br)ccc2OCc2cccs2)n1 | i | . | 12.2 | i | 0.00706 | 0.00516 | 0.0261* | 0.00756 | ? | 0.0105
O=C1c2oc3ccccc3c(=O)c2C(c2cccc(F)c2)N1CCCO (stereo not drawn) | i | 6.71* | -4.7 | i | 0.00608 | ? | 0.0288 | ? | 0.0184 | 0.0104
C=CCSc1n[nH]c2nc3c(c(=O)n12)C1(CCCC1)Cc1ccccc1-3 | i | . | . | i | 0.00818 | ? | 0.0343 | ? | 0.0186 | 0.0105
Brc1ccc(-n2cccc2/C=N/n2cnnc2)cc1 | i | 0.424 | . | i | . | . | . | . | . | .
CC(/C=C/c1ccccc1)=N\NC(=O)c1ccc(Br)cc1 | i | 8.17* | 11.9 | i | 0.0224* | 0.0284* | 0.0328 | 0.0157* | 0.0205 | 0.0176*
Cc1cccc(N=Nc2ccc(O)c3ncccc23)c1 | i | 15.1* | . | i | 0.0101 | 0.0341* | 0.0305 | 0.033* | 0.049* | 0.0122*
CC1=C(C(=O)OC(C)C)C(C)C(C(=O)OC(C)C)=C(C)N1 | i | -0.699 | -2.3 | i | . | . | . | . | . | .
CC(=O)NN1C(=O)c2ccccc2NC1c1ccoc1 (stereo not drawn) | i | 0.188 | 4.2 | i | . | . | . | . | . | .
Cc1noc(C)c1CSc1ncnc2sc3c(c12)CCCCC3 | i | 77.7* | -19.2 | i | 0.0329* | 0.165* | ? | 0.0778* | 0.112* | 0.0277*
COc1ccc(-c2cc(C(=O)OCC(=O)c3c(N)n(C)c(=O)n(C)c3=O)c3ccccc3n2)cc1 | i | -4.77* | 1.1 | i | 0.00869 | 0.00584 | 0.0294 | 0.00707 | 0.0209 | ?
Cc1ccc(C(=O)NC(=S)N2CCN(C(=O)OC(C)(C)C)CC2)cc1Br | i | 19.5* | -32.0 | i | ? | 0.0877* | 0.0744* | 0.0616* | 0.0874* | 0.0566*
Cc1ccnc(NC(=S)NC(=O)c2cncc(Br)c2)c1 | i | 8.47* | -5.2 | i | 0.00679 | 0.0186* | 0.0315 | 0.0152* | ? | 0.014*
O=[N+]([O-])c1ccc(N2CCN(c3ccc(Cl)nn3)CC2)cc1NC1CC1 | i | -0.583 | -6.1 | i | . | . | . | . | . | .
O=c1c2ccc(Cl)cc2nc(-c2ccc([N+](=O)[O-])cc2)n1O | i | 56.8* | 18.9 | i | 0.0118* | 0.092* | 0.0594* | 0.065* | 0.0788* | 0.0423*
COc1ccc(C(C)NC(=O)Cc2cccs2)cc1 (stereo not drawn) | i | . | . | i | . | . | . | . | . | .
Cc1cc([N+](=O)[O-])ccc1NC(=O)CSc1nnc(C)n1C | i | . | . | i | . | . | . | . | . | .
C/C(=C\C=C\c1ccccc1)C(=O)c1c(C)cc(C)[nH]c1=O | i | 0.0305 | 12.0 | i | . | . | . | . | . | .
Cn1c(C(=O)OC(C(=O)NC(C)(C)C)c2cccnc2)cc2sccc21 (stereo not drawn) | i | -1.09 | 3.6 | i | . | . | . | . | . | .
CCc1ccccc1NC(=S)N=Nc1c(O)n(C)c2ccc(S(=O)(=O)N3CCOCC3)cc12 | i | 11.1* | . | i | 0.0136* | 0.086* | 0.0294 | 0.0311* | 0.0576* | 0.0118*
CC(NC(=O)CN1CCN(Cc2cccc(F)c2)CC1)c1ccccc1 (stereo not drawn) | i | . | . | i | . | . | . | . | . | .
Cc1ccc2nc(-c3ccncc3)c(NC3CCCC3)n2c1 | i | -0.419 | 0.8 | i | . | . | . | . | . | .
CC1C(=O)N(Cc2cccc(F)c2)c2ccccc2N1C(=O)c1ccccc1 (stereo not drawn) | i | . | . | i | . | . | . | . | . | .
O=C(Cc1ccccc1)Nc1ccc(NC(=O)c2cccs2)cc1 | i | 0.208 | -0.4 | i | . | . | . | . | . | .
CCOC(=O)Cc1csc(NC(=S)NC(=O)c2ccc(Cl)cc2)n1 | i | 9.97* | . | i | 0.00746 | 0.0432* | 0.0416* | 0.0421* | 0.0584* | 0.0204*
c1ccc(Cn2ncc3c(N4CCOCC4)ncnc32)cc1 | i | -1.37 | 7.5 | i | . | . | . | . | . | .
SMILES | CHT inh | KCC2 mod | Rad51 HR inh | CHT PAM | KCC2 secondary | KCC2 bumet counter | KCC2 sec2 | HEK293 Tl flux | KCC2 ouabain | HEK counter2
CCOc1ccc(C(=O)NCc2ccccc2)cc1Br | i | -0.0187 | -0.7 | i | . | . | . | . | . | .
COc1ccc(-c2cn(-c3ccc(Br)cc3)c3[n+]2CCS3)cc1 | i | 0.0492 | 11.4 | i | . | . | . | . | . | .
CCN(CC)CCCNC(=O)CCC(=O)Nc1ccc2nc(N3CCCCC3)cc(C)c2c1 | i | 0.258 | -10.6 | i | . | . | . | . | . | .
O=C(O)c1ccc(CSc2nnc(COc3ccc(Cl)cc3Cl)o2)cc1 | i | -3.11* | -4.3 | i | 0.00611 | ? | 0.0275 | 0.00667 | 0.0169 | 0.00953
Cc1ccc2c(Cl)cc(Cl)c(OCC(=O)N(C(C)C)C(C)C)c2n1 | i | 4.03* | -23.0 | i | 0.0161 | 0.014* | 0.0284 | 0.0105* | 0.0186 | 0.0118
COc1ccc(OC)c(C(C(=O)NC2CCCCC2)N(C(=O)c2ccccn2)c2cccnc2)c1 (stereo not drawn) | i | . | . | i | . | . | . | . | . | .
O=C(CSc1nc2cc(Cl)ccc2s1)Nc1cccc(S(=O)(=O)N2CCOCC2)c1 | i | 3.1* | 6.3 | i | 0.0106 | 0.0149* | 0.0363 | ? | 0.0263* | ?
Cc1nn(-c2cc(N3CCCCC3)ccc2N)c(=O)c2ccccc12 | i | 0.909 | 7.7 | i | . | . | . | . | . | .
O=C(NC(=S)NC1CCS(=O)(=O)C1)c1ccccc1Br (stereo not drawn) | i | . | . | i | . | . | . | . | . | .
CCC(c1nnnn1Cc1cccs1)N1CCN(C2CCCC2)CC1 (stereo not drawn) | i | 0.242 | -3.3 | i | . | . | . | . | . | .
Cc1cc(OCc2cc(C(=O)NCc3csc(C(C)C)n3)no2)cc(C)c1Cl | i | . | . | i | . | . | . | . | . | .
CC1CCCC(NC(=O)COC(=O)CCSc2ccccc2)C1C (stereo not drawn) | i | . | 23.1 | i | 0.00755 | 0.00592 | 0.0338 | 0.0069 | 0.0175* | 0.0103
O=C(Nc1ncc2c(n1)-c1ccccc1CC2)c1cccc(Cl)c1 | i | -4.4* | . | i | 0.00653 | 0.00447 | 0.0223* | 0.00624 | 0.0135* | 0.00871
CC(Oc1ccccc1F)C(=O)NNC(=O)c1cc2ccccc2o1 (stereo not drawn) | i | . | . | i | 0.00716 | 0.0282* | 0.0342 | 0.0217* | 0.0305* | 0.0161*
Cc1ccc(N(C)S(=O)(=O)c2cc(-c3cnc(C4CC4)o3)ccc2C)cc1 | i | . | . | i | . | . | . | . | . | .
Cc1ccc2[nH]c(SCC(=O)N3CCOCC3)nc2c1C | i | . | -0.9 | i | 0.00822 | 0.0053 | 0.0364 | 0.0035 | 0.0209 | 0.0111
C(#Cc1ccccc1)C[N+]1(CC#Cc2ccccc2)CCCC1 | i | 0.365 | 1.0 | i | . | . | . | . | . | .
CC(=O)NC(=S)Nc1ccc([N+](=O)[O-])cc1C | i | -0.671 | 0.4 | i | . | . | . | . | . | .
